ChEMBL document CHEMBL1135469, “Design, synthesis, and antiproliferative activity of some new pyrazole-fused amino derivatives of the pyranoxanthenone, pyranothioxanthenone, and pyranoacridone ring systems: a new class of cytotoxic agents” (J Med Chem, 2002)

How the values were obtained:
A549 [1] = experiment: In vitro cytotoxic activity against human lung A549 cell line; type: functional, cell-based
Summary of the method: (§1)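 MTT assay on human cells grown in DMEM with 10% FBS and penicillin/streptomycin at 37 °C, 5% CO2. About 5000 cells/well; compounds diluted with DMSO are added after 24 h for 48 h. Then 1 mg/mL MTT (final) in serum-free, phenol-red-free RPMI for 4 h. Formazan dissolved in 2-propanol, OD 550 nm (ref 690 nm).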

HCT-116 [2] = experiment: In vitro cytotoxic activity against human colon HCT116 cell line; type: functional, cell-based; summary of the method: as §1
HRT-18 cell line [3] = experiment: In vitro inhibition of HRT-18 (human colon) cell proliferation.; type: functional, cell-based; summary of the method: as §1
HT-29 [4] = experiment: In vitro cytotoxic activity against human colon HT-29 cell line; type: functional, cell-based; summary of the method: as §1
L1210 = experiment: In vitro cytotoxic activity against murine leukemia cell line L1210; type: functional, cell-based; conditions: Mus musculus
MDA-MB-231 [5] = experiment: In vitro cytotoxic activity against human breast MDA-MB-231 cell line; type: functional, cell-based; summary of the method: as §1
Calf thymus DNA = experiment: In vitro inhibition of calf thymus DNA/ethidium bromide complex formation.; type: nucleic-acid assay
Summary of the method: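 Ethidium displacement: compounds added to 5 mM Tris-HCl/0.5 mM EDTA buffer, pH 8, containing calf thymus DNA (1 µg/mL) and ethidium bromide (1 µg/mL). EC50 is the concentration halving DNA/ethidium complex fluorescence. Mean of two experiments.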

HT-29 [6] = experiment: In vitro cytotoxic activity against human colon HT-29 cell line ( standard deviation in parenthesis); type: functional, cell-based; summary of the method: as §1
HCT-116 [7] = experiment: In vitro cytotoxic activity against human colon HCT116 cell line ( standard deviation in parenthesis); type: functional, cell-based; summary of the method: as §1
HRT-18 cell line [8] = experiment: In vitro cytotoxic activity against human colon […] cell line ( standard deviation in parenthesis); type: functional, cell-based; summary of the method: as §1
MDA-MB-231 [9] = experiment: In vitro cytotoxic activity against human breast MDA-MB-231 cell line ( standard deviation in parenthesis); type: functional, cell-based; summary of the method: as §1
A549 [10] = experiment: In vitro cytotoxic activity against human lung A549 cell line); type: functional, cell-based
Summary of the method: (§2)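 MTT assay on human tumour cells grown in DMEM with 10% FBS, penicillin and streptomycin at 37 °C, 5% CO2. About 5000 cells/well were seeded, and compounds diluted with DMSO were added after 24 h. After 48 h exposure, 1 mg/mL MTT (final) was added for 4 h. Formazan was dissolved in 2-propanol and read at 550 nm (reference 690 nm).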

HRT-18 cell line [11] = experiment: In vitro cytotoxic activity against human colon HRT-18 cell line; type: functional, cell-based; summary of the method: as §2
A549 [12] = experiment: In vitro cytotoxic activity against human lung A549 cell line ( standard deviation in parenthesis); type: functional, cell-based; summary of the method: as §2

Row | Compound | IC50 (A549 [1]) [µM] | IC50 (HCT-116 [2]) [µM] | IC50 (HRT-18 cell line [3]) [µM] | IC50 (HT-29 [4]) [µM] | IC50 (L1210) [µM] | IC50 (MDA-MB-231 [5]) [µM] | EC50 (Calf thymus DNA) [µM] | IC50 (HT-29 [6]) [µM] | IC50 (HCT-116 [7]) [µM] | IC50 (HRT-18 cell line [8]) [µM] | IC50 (MDA-MB-231 [9]) [µM] | IC50 (A549 [10]) [µM] | IC50 (HRT-18 cell line [11]) [µM] | IC50 (A549 [12]) [µM]
1 | CCN(CC)CCn1nc2c3c(c4c(cc31)OC(C)(C)C=C4)Oc1ccccc1-2 | 10 | 40 | 5 | 9 | 9.1 | 9 | – | – | – | – | – | – | – | –
2 | CCN(CC)CCn1nc2c3c(c4c(cc31)OC(C)(C)C=C4)Oc1c(OC)cccc1-2 | 33 | 41 | 30 | 9 | 9.9 | 11 | 273 | – | – | – | – | – | – | –
3 | COc1cccc2c1Oc1c3c(cc4c1c-2nn4CCN1CCCC1)OC(C)(C)C=C3 | 33 | 43 | 60 | 8 | 10.6 | 11 | 71.7 | – | – | – | – | – | – | –
4 | COc1cccc2c1Oc1c3c(cc4c1c-2nn4CCO)OC(C)(C)C=C3 | > 100 | 64 | > 100 | > 100 | > 10 | > 100 | 274 | – | – | – | – | – | – | –
5 | CN1c2ccccc2-c2nn(CCOS(C)(=O)=O)c3cc4c(c1c23)C=CC(C)(C)O4 | – | – | – | – | 2.5 | – | – | 20 | 49 | – | – | – | – | –
6 | CN(C)CCn1nc2c3c(c4c(cc31)OC(C)(C)C=C4)Oc1ccccc1-2 | 32 | 54 | 50 | 18 | 9.8 | 50 | 431 | – | – | – | – | – | – | –
7 | COc1cccc2c1Oc1c3c(cc4c1c-2nn4CCN(C)C)OC(C)(C)C=C3 | 50 | 51 | 17 | 9 | 14.6 | 48 | 150 | – | – | – | – | – | – | –
8 | CC1(C)C=Cc2c(cc3c4c(nn3CCOS(C)(=O)=O)-c3ccccc3Oc24)O1 | > 100 | – | – | – | 31.9 | – | – | 24 | 33 | 22 | 53 | – | – | –
9 | CC1(C)C=Cc2c(cc3c4c(nn3CCN3CCCC3)-c3ccccc3Oc24)O1 | 27 | 42 | 30 | 9 | 8.3 | 12 | – | – | – | – | – | – | – | –
10 | CC1(C)C=Cc2c(cc3c4c(nn3CCOS(C)(=O)=O)-c3ccccc3Sc24)O1 | – | – | – | – | 15 | – | > 500 | 45 | 44 | 30 | > 100 | – | – | –
11 | CC1(C)C=Cc2c(cc3c4c(nn3CCN3CCCCC3)-c3ccccc3Oc24)O1 | 15 | 20 | 10 | 6.5 | 10.1 | 20 | – | – | – | – | – | – | – | –
12 | COc1ccc2c(c1)-c1nn(CCOS(C)(=O)=O)c3cc4c(c(c13)N2C)C=CC(C)(C)O4 | > 100 | – | – | – | 0.4 | – | – | 18 | 12 | – | 12 | – | – | –
13 | COc1cccc2c1Oc1c3c(cc4c1c-2nn4CCOS(C)(=O)=O)OC(C)(C)C=C3 | – | – | – | – | 26.7 | – | – | – | – | – | – | – | – | –
14 | COc1cccc2c1Oc1c3c(cc4c1c-2nn4CCN1CCCCC1)OC(C)(C)C=C3 | 31 | 54 | 12 | 6 | 16.5 | 37 | 290 | – | – | – | – | – | – | –
15 | CC1(C)C=Cc2c(cc3c4c(nn3CCO)-c3ccccc3Oc24)O1 | > 100 | 28 | 4 | 12 | > 10 | 100 | – | – | – | – | – | – | – | –
16 | COc1cc2c(c3c1c(=O)c1ccccc1n3C)C=CC(C)(C)O2 [ACRONINE] | – | > 100 | – | > 100 | – | – | 270 | – | – | – | – | > 100 | > 100 | –
17 | Cc1c2ccncc2c(C)c2c1[nH]c1ccccc12 [ELLIPTECINE] | – | – | – | – | – | – | 22.2 | 15 | – | – | 2.3 | – | – | 10
18 | O=C1c2c(O)ccc(O)c2C(=O)c2c(NCCNCCO)ccc(NCCNCCO)c21 [MITOXANTRONE] | – | – | – | – | – | – | 3.4 | – | – | – | 1 | – | – | –
